Measured values: ChEMBL document CHEMBL4680120, “Novel anti-Alzheimer phenol-lipoyl hybrids: Synthesis, physico-chemical characterization, and biological evaluation” (Eur J Med Chem, 2020)
In brackets after ≈: the same amount, converted by molar mass. Activity calls are given as the source filed them. No cut-off for these calls is given here.

Assays:
SH-SY5Y [1] = experiment: Cytotoxicity against human SH-SY5Y cells assessed as reduction in cell viability at 1 to 250 mg/l measured after 48 hrs by MTT assay; format: cell-based; details: dose 1-250 mg/L
Procedure, shortened: (§1)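 SH-SY5Y cells grown in DMEM/F12 with 10% FBS and differentiated with retinoic acid (10 μM), seeded at 1×10^4 per well and cultured 24 h. Cells were given hybrids at 1–250 mg/L with or without Aβ1-42 (20 μM) for 48 h. MTT (5 mg/mL) added for 4 h at 37°C, DMSO solubilization, read at 570/630 nm. LDH read at 450 nm. Five independent experiments.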

[2] = Stability in simulated gastric fluid at pH 1.2 assessed as relative difference measured after 60 mins in presence of pepsin by HPLC analysis; format: ADME; details: isolated protein, pH 1.2, 1 h
Procedure, shortened: (§2)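 Incubation in simulated gastric fluid (pH 1.2, pepsin) or simulated intestinal fluid (pH 6.8, pancreatin). Aliquots deproteinized with ice-cold acetonitrile, centrifuged at 4°C and 12000 rpm for 10 min, filtered, analyzed by HPLC. RD% = (Ci − Cf)/Ci × 100. Stable if RD < 5%. Means of three experiments.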

[3] = Stability in simulated intestinal fluid at pH 6.8 assessed as relative difference measured after 180 mins in presence of pancreatin by HPLC analysis; format: ADME; details: simulated gi fluid, pH 6.8, 3 h; procedure, shortened: as §2
[4] = Stability in simulated gastric fluid at pH 1.2 assessed as relative difference measured after 30 mins in presence of pepsin by HPLC analysis; format: ADME; details: isolated protein, pH 1.2, 0.5 h; procedure, shortened: as §2
[5] = Stability in simulated intestinal fluid at pH 6.8 assessed as relative difference measured after 30 mins in presence of pancreatin by HPLC analysis; format: ADME; details: simulated gi fluid, pH 6.8, 0.5 h; procedure, shortened: as §2
[6] = Stability in simulated intestinal fluid at pH 6.8 assessed as relative difference measured after 15 mins in presence of pancreatin by HPLC analysis; format: ADME; details: simulated gi fluid, pH 6.8, 0.25 h; procedure, shortened: as §2
[7] = Stability in human plasma assessed as observed rate constant by HPLC analysis; format: ADME, cell-free
Procedure, shortened: (§3)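 Compound stock added to human plasma pre-warmed to 37°C and diluted with 0.02 M phosphate buffer (pH 7.4) to 80% plasma. 100 μL samples taken over time, quenched with 200 μL cold acetonitrile, centrifuged, and supernatant analyzed by HPLC. t½ and kobs are means of three experiments.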

[8] = Stability in simulated intestinal fluid at pH 6.8 assessed as relative difference measured after 60 mins in presence of pancreatin by HPLC analysis; format: ADME; details: simulated gi fluid, pH 6.8, 1 h; procedure, shortened: as §2
[9] = Stability in simulated gastric fluid at pH 1.2 assessed as relative difference measured after 15 mins in presence of pepsin by HPLC analysis; format: ADME; details: isolated protein, pH 1.2, 0.25 h; procedure, shortened: as §2
[10] = Stability in simulated intestinal fluid at pH 6.8 assessed as relative difference measured after 120 mins in presence of pancreatin by HPLC analysis; format: ADME; details: simulated gi fluid, pH 6.8, 2 h; procedure, shortened: as §2
[11] = Half life in human plasma by HPLC analysis; format: ADME, cell-free; procedure, shortened: as §3
SH-SY5Y [12] = experiment: Neuroprotective activity against amyloid beta (1 to 42)-induced toxicity in human SH-SY5Y cells assessed as increase in cell viability at 1 to 250 mg/l measured after 48 hrs by MTT assay; format: functional, cell-based; details: dose 1-250 mg/L; procedure, shortened: as §1
SH-SY5Y [13] = experiment: Neuroprotective activity against amyloid beta (1 to 42)-induced toxicity in human SH-SY5Y cells assessed as increase in cell viability at 1 to 250 mg/l measured after 48 hrs by LDH release assay; format: functional, cell-based; details: dose 1-250 mg/L; procedure, shortened: as §1
[14] = Stability in simulated intestinal fluid at pH 6.8 assessed as hydrolysis measured immediately in presence of pancreatin by HPLC analysis; format: ADME; details: simulated gi fluid; procedure, shortened: as §2
[15] = Solubility of compound in water by HPLC analysis; format: physicochemical
SH-SY5Y [16] = experiment: Neuroprotective activity against amyloid beta (1 to 42)-induced apoptosis in human SH-SY5Y cells assessed as decrease in DNA condensation at IC50 measured after 48 hrs by Hoechst 33258 staining based fluorescence microscopic assay; format: functional, cell-based
Procedure, shortened: (§4)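 Differentiated SH-SY5Y cells, 4×10^4 per well, exposed 48 h to Aβ1-42 (20 μM) with or without hybrid. Fixed in 4% paraformaldehyde for 30 min, stained with Hoechst 33258 for 15 min. Nuclear chromatin condensation and DNA fragmentation scored by fluorescence microscopy at ×200.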

Erythrocyte [17] = experiment: Antioxidant activity in human RBC assessed as increase in total antioxidant capacity level up to 400 ug/ml measured after 72 hrs relative to control; format: functional; details: dose microg/ml <=400
Erythrocyte [18] = experiment: Cytoprotective activity against H2O2-induced oxidative damage in human RBC assessed as recovery of H2O2-induced cell death at 50 to 100 uM measured after 72 hrs by LDH release assay relative to control; format: functional; details: dose 50-100 µM
Procedure, shortened: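 Heparinised human whole blood cultured in phytohemagglutinin-containing chromosome medium and co-incubated with hybrids and H2O2 at 37C for 72 h. LDH released into the culture medium was measured with a commercial kit. Triton X-100 served as positive control, with untreated cultures as reference. Cytoprotection was expressed as viability relative to control.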

Erythrocyte [19] = experiment: Cytoprotective activity against H2O2-induced oxidative damage in human RBC assessed as increase in cell viability measured after 72 hrs by LDH release assay; format: functional, cell-based
Procedure, shortened: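 Heparinized whole blood cultured with phytohemagglutinin. Cells were co-incubated with 50 or 100 μM hybrid and H2O2 (25 μM). Viability was read by MTT: lymphocytes at 2×10^5 per well, MTT 4 h at 37°C, formazan dissolved in DMSO, absorbance 570 nm. LDH release was measured on 100 μL medium with a commercial kit. Results are relative to untreated control.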

SH-SY5Y [20] = experiment: Neuroprotective activity against amyloid beta (1 to 42)-induced apoptosis in human SH-SY5Y cells assessed as early apoptotic cells at IC50 measured after 48 hrs by Annexin-V/Propidium iodide staining based flow cytometry (reference value: 0.74%); format: functional
Erythrocyte [21] = experiment: Cytoprotective activity against H2O2-induced oxidative damage in human RBC assessed as recovery of H2O2-induced cell death at 50 to 100 uM measured after 72 hrs by MTT assay relative to control; format: functional; details: dose 50-100 µM
SH-SY5Y [22] = experiment: Neuroprotective activity against amyloid beta (1 to 42)-induced apoptosis in human SH-SY5Y cells assessed as late apoptotic cells at IC50 measured after 48 hrs by Annexin-V/Propidium iodide staining based flow cytometry (reference value: 33.72%); format: functional
Erythrocyte [23] = experiment: Cytoprotective activity against H2O2-induced oxidative damage in human RBC assessed as increase in cell viability measured after 72 hrs by MTT assay; format: functional, cell-based
SH-SY5Y [24] = experiment: Neuroprotective activity against amyloid beta (1 to 42)-induced apoptosis in human SH-SY5Y cells assessed as decrease in DNA fragmentation at IC50 measured after 48 hrs by Hoechst 33258 staining based fluorescence microscopic assay; format: functional, cell-based; procedure, shortened: as §4
SH-SY5Y [25] = experiment: Neuroprotective activity against amyloid beta (1 to 42)-induced apoptosis in human SH-SY5Y cells assessed as necrotic cells at IC50 measured after 48 hrs by Annexin-V/Propidium iodide staining based flow cytometry (reference value: 6.99%); format: functional
Erythrocyte [26] = experiment: Cytoprotective activity against H2O2-induced oxidative damage in human RBC assessed as restoration of antioxidant activity measured after 72 hrs by TAC assay; format: functional, cell-based
Erythrocyte [27] = experiment: Cytoprotective activity against H2O2-induced oxidative damage in human RBC assessed as restoration of antioxidant activity at 50 to 100 uM measured after 72 hrs by TAC assay relative to control; format: functional; details: dose 50-100 µM

| Structure (SMILES) | Activity (SH-SY5Y [1]) | fold change (FC) [2] [%] | fold change (FC) [3] [%] | fold change (FC) [4] [%] | fold change (FC) [5] [%] | fold change (FC) [6] [%] | K [7] [h⁻¹] | fold change (FC) [8] [%] | fold change (FC) [9] [%] | fold change (FC) [10] [%] | half-life [11] [h] | Activity (SH-SY5Y [12]) | Activity (SH-SY5Y [13]) | solubility [15] [µg/mL] | further results |
| --- | --- | --- | --- | --- | --- | --- | --- | --- | --- | --- | --- | --- | --- | --- | --- |
| COc1ccc(/C=C/C(=O)NCCCCNC(=O)CCCCC2CCSS2)cc1OC (configuration not stated) | Non-Toxic | 22.16 | 34.75 | 8.23 | 3.64 | 3 | 0.019 | 11.79 | 4.67 | 22.21 | 36.4 | Active | Active |  |  |
| COc1ccc(CC(=O)OCCCNC(=O)CCCCC2CCSS2)cc1OC (configuration not stated) | Non-Toxic | 60.98 |  | 35.89 |  |  | 1.146 |  | 15.23 |  | 0.62 | Active | Active | 110 (≈ 249 µM) | Stabilty [14]: Unstable |
| O=C(CCCCC1CCSS1)NCCNC(=O)Cc1ccc(O)c(O)c1 (configuration not stated) | Non-Toxic | 2.74 | 4.32 | 0.99 | 2.17 | 1.89 | 0.031 | 4.02 | 0.63 | 3.78 | 23.1 | Active | Active | 2690 (≈ 6740 µM) |  |
| COc1ccc(CC(=O)NCCCNC(=O)CCCCC2CCSS2)cc1OC (configuration not stated) | Non-Toxic | 4.03 | 2.09 | 1.89 | 0.73 | 0.45 |  | 0.9 | 2.9 | 1.32 | > 12 | Active | Active | 42 (≈ 95.3 µM) | Activity (SH-SY5Y [16]): Active; Activity (Erythrocyte [17]): 4.2%; Activity (Erythrocyte [18]): 0.4%; Activity (Erythrocyte [19]): Dose-dependent effect; Activity (SH-SY5Y [20]): 3.51%; Activity (Erythrocyte [21]): 0.5%; Activity (SH-SY5Y [22]): 16.01%; Activity (Erythrocyte [23]): Dose-dependent effect; Activity (SH-SY5Y [24]): Active; Activity (SH-SY5Y [25]): 1.66%; Activity (Erythrocyte [26]): Dose-dependent effect |
| O=C1O[C@H]([C@@H](O)CO)C(O)=C1O [ASCORBIC ACID] |  |  |  |  |  |  |  |  |  |  |  |  |  |  | Activity (Erythrocyte [17]): 10.7% |
| O=C(CCCCC1CCSS1)NCCCNC(=O)Cc1ccc(O)c(O)c1 (configuration not stated) | Non-Toxic | 65.48 | 90.2 | 47.45 | 30.4 | 5.6 | 0.08 | 56.3 | 15.27 | 70 | 9.21 | Active | Active | 235 (≈ 570 µM) | Activity (Erythrocyte [27]): 79.2%; Activity (Erythrocyte [17]): 26.5%; Activity (Erythrocyte [18]): 0.4%; Activity (Erythrocyte [19]): Dose-dependent effect; Activity (SH-SY5Y [20]): 3.88%; Activity (Erythrocyte [21]): 0.5%; Activity (SH-SY5Y [22]): 13.72%; Activity (Erythrocyte [23]): Dose-dependent effect; Activity (SH-SY5Y [25]): 1.23%; Activity (Erythrocyte [26]): Dose-dependent effect |
| O=C(CCCCC1CCSS1)NCCCCNC(=O)Cc1ccc(O)c(O)c1 (configuration not stated) | Non-Toxic | 57.89 | 88.91 | 37.63 | 20.44 | 1.5 | 0.479 | 42.7 | 10.37 | 63 | 1.49 | Active | Active | 81 (≈ 190 µM) |  |
| COc1cc(/C=C/C(=O)NCCNC(=O)CCCCC2CCSS2)ccc1O (configuration not stated) | Non-Toxic | 3.45 | 4.8 | 1.28 | 3.01 | 2.52 | 0.012 | 5.2 | 0.25 | 4.15 | 57.4 | Active | Active | 23 (≈ 54.2 µM) |  |
| O=C(CCCCC1CCSS1)NCCOC(=O)Cc1ccc(O)c(O)c1 (configuration not stated) | Non-Toxic | 67.34 | 100 | 46.72 | 35.4 | 2.5 | 0.613 | 54.62 | 12.34 | 70.45 | 1.13 | Active | Active | 736 (≈ 1840 µM) |  |
| O=C(CCCCC1CCSS1)NCCOCCOC(=O)Cc1ccc(O)c(O)c1 (configuration not stated) | Non-Toxic | 78.9 | 100 | 63.52 | 45.89 | 3.87 | 0.32 | 60.78 | 45.21 | 89.78 | 2.16 | Active | Active | 2480 (≈ 5600 µM) |  |
| O=C(CCCCC1CCSS1)NCCCOC(=O)Cc1ccc(O)c(O)c1 (configuration not stated) | Non-Toxic | 100 |  | 86.54 |  |  | 0.93 |  | 72.4 |  | 0.75 | Active | Active | 933 (≈ 2260 µM) | Stabilty [14]: Unstable |
